Source: PubChem
Sampled rows, rich in hits. Any-hit rate of the full collection: about 3.7%.
hERG protect = hERG rescue from dofetilide block, primary screen, cell-based, CHO-hERG, FluxOR thallium flux, dofetilide IC70; Voltage-gated inwardly rectifying potassium channel KCNH2 (Homo sapiens), Q12809; hit rate 0.51% among 310,000; dofetilide IC70 present; activation (rescue from dofetilide block), less the hit threshold, % at 10 µM;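 active = activation above the mean of controls blocked by dofetilide plus 5 SD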;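 also: thallium influx through hERG after potassium depolarization seen as dye fluorescence rise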
KCNQ1 act = potentiators or activators of KCNQ1 channel, primary screen, cell-based, thallium flux, high-throughput. CHO-K1 KCNQ1, thallium flux FluxOR fluorescence; hits give high values. B-score at 10 µM. hit rate 0.35% among 310,000;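 active = fluorescence ratio B-score, a plate-corrected score, at least three library SD, with initial intensity B-score within 5 SD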
Target sequence (P51787 whole entry, looked up): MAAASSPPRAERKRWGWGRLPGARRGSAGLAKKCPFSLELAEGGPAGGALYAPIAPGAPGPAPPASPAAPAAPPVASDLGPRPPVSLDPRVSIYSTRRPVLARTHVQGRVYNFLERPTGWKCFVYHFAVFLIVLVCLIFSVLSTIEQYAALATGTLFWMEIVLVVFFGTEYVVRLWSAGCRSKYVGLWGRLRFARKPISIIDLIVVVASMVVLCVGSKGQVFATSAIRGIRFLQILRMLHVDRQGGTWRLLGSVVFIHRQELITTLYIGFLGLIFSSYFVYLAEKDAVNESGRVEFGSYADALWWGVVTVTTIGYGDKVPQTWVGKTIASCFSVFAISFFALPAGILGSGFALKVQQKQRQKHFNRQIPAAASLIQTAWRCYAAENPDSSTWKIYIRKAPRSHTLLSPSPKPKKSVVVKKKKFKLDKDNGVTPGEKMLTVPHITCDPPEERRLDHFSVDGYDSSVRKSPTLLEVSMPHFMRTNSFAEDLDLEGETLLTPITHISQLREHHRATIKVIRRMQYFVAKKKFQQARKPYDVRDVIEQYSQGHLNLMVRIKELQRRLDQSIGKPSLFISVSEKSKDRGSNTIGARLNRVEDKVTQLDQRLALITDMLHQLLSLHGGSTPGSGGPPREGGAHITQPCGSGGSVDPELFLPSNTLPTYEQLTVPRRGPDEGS
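assay system = KCNQ1-transfected CHO-K1 cells | medium = assay buffer with matched DMSO | probe or stimulus = depolarizing K+/Tl+ stimulus, K2SO4 and Tl2SO4 each 12.5 mM in 5x stock | dosing = single dose | incubation = dye 90 min, compound 20 min, room temperature | detection = kinetic FluxOR fluorescence, 10 s baseline plus 110 s post-stimulus | evaluation = ratio B score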
KCNK3 block = human KCNK3 channel inhibitors, primary screen, CHO cells, FluxOR thallium flux, B-score; AID 602410, 2012; B-score at 10 µM; Potassium channel subfamily K member 3 (Homo sapiens), O14649; hit rate 0.84% among 340,000; FluxOR fluorescence; hits give low values;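 active = B-score under library mean minus 4 SD, starting fluorescence ratio at most library mean plus 5 SD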;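 also: more negative B-score means stronger inhibition of thallium flux through KCNK3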
Kir21 inh = inhibitors of mouse Kir2.1 inward-rectifier potassium channel; Inward rectifier potassium channel 2 (Mus musculus), P35561; HEK293-Kir2.1, FluxOR thallium flux fluorescence; hits give low values; B-score at 10 µM; hit rate 0.85% among 310,000; AID 1672, 2009;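 active = fluorescence ratio B-score at or below minus 3 SD of library scores, with starting-brightness B-score within 2 SD, cut at about -4.2 in these data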;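 also: channel flux triggered by added potassium and thallium sulfate stimulus; B-score of peak minus minimum fluorescence over baseline after thallium stimulus; more negative B-score means stronger Kir2.1 block with less thallium influx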
KCNQ1 block = inhibitors of human KCNQ1 channel, primary screen, cell-based, thallium flux, high-throughput | CHO-K1 KCNQ1, FluxOR thallium flux fluorescence; hits give high values | B-score at 10 µM | hit rate 1.3% among 310,000;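 active = compounds whose thallium flux B-score, printed positive for inhibition, exceeds three library SD while starting fluorescence stays within three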;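 also: channel opened by potassium depolarization with thallium stimulus after 20 min compound exposure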
KCNK9 inh = KCNK9 potassium channel inhibitors, primary screen, HEK293 cells, thallium flux. Potassium channel subfamily K member 9 (Homo sapiens), Q9NPC2. B-score at 10 µM. hit rate 1.2% among 310,000. FluxOR thallium flux fluorescence; hits give low values;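 active = ratio B-score over 3 SD below the library mean, with starting fluorescence within 5 SD of its mean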;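 also: negative B-score means less thallium flux so channel inhibition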
KCNK9 inh conf = KCNK9 potassium channel inhibitors, confirmation, HEK293 cells, thallium flux, duplicate; FluxOR thallium flux fluorescence; inhibition, % at 10 µM; hit rate 43% among 4,900; shares compounds with KCNK9 inh;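 active = thallium signal inhibited by more than 5 SD of the compound-free buffer control wells, on both duplicate plates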;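 also: 0% = assay buffer control wells without compound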
Kir2-1 spec = mouse Kir2.1 channel inhibition, confirmation, selectivity assay for KCNK9 modulator project, cell-based, HEK293, thallium flux. shares compounds with KCNK9 inh. Kir2.1 cells, FluxOR thallium flux fluorescence. inhibition, % at 10 µM. hit rate 4% among 4,900. AID 492993, 2010;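 active = thallium signal drop more than 5 SD beyond the mean of the no-compound control wells, seen in both duplicate plates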;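 also: signal is fluorescence rise after thallium addition divided by baseline fluorescence; plate controls were assay buffer only for no effect and full block by chlorpromazine control for full effect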
KCNK9 uninduced = thallium flux in non-induced HEK293 cells, confirmation, counter-screen for KCNK9 inhibitor project, cell-based, second counter screen, non-induced KCNK9-HEK293; shares compounds with KCNK9 inh; FluxOR thallium flux; inhibition, % at 10 µM; hit rate 40% among 4,900; AID 492997, 2010;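 active = thallium signal drop beyond 5 SD of the untreated control mean, on both duplicate plates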;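 also: plate controls were buffer only IC0 wells for no effect and SID17386958 at its maximal inhibitory level for full effect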
Starred values were filed as active, the others as inactive; i = inactive; . = not tested or not shown.

SMILES	hERG protect	KCNQ1 act	KCNK3 block	Kir21 inh	KCNQ1 block	KCNK9 inh	KCNK9 inh conf	Kir2-1 spec	KCNK9 uninduced
Cc1ccc(C(=O)NC(=S)NNC(=O)c2ccccc2O)cc1	-12	i	i	-0.33	i	i	.	.	.
Cc1ccc(C2=[N+]([O-])C3(CCCCC/C3=N\NC(N)=S)N(O)C2(C)C)o1 (configuration not stated)	-6	i	.	-0.78	i	i	.	.	.
COC(=O)[C@]1(Cc2ccccc2)N[C@H](CN(C)C(=O)Nc2ccc(Cl)cc2)[C@@H]2C(=O)N(C)C(=O)[C@@H]21	.	.	i	.	.	.	.	.	.
CCOC(=O)c1c(Cc2cccc(Cl)c2)c[nH]c1C	-22	i	i	-3.4	6*	-10*	68%*	i	28%*
CCC(C)(C)NC(=O)C(c1ccc(OC)cc1)N(C(=O)CCC(=O)Nc1cc(C)on1)c1ccc2c(c1)OCCO2 (configuration not stated)	-8	i	i	0.02	i	i	.	.	.
COc1ccc(NC(=O)CCSc2ccc(C)cc2)cc1S(=O)(=O)Nc1ccccc1Cl	-6	i	i	-1.2	i	i	i	i	i
CCOc1ccc(Nc2nc(Cc3nnc(SCC(=O)c4ccc(C)c(C)c4)o3)cs2)cc1	-6	i	i	-0.01	i	i	i	i	i
COc1cc(/C=C2\C(=N)N3N=CSC3=NC2=O)ccc1OS(=O)(=O)c1ccccc1	-30	i	i	-2.3	i	i	.	.	.
COc1ccc(N=Cc2sc(O)c3ccccc23)cc1	-8	i	i	-1.1	i	i	.	.	.
CN(C(=O)c1cccc(NC(=O)Cc2cccc(NC(=O)C3CCN(C(=O)C4CCCCC4)CC3)c2)c1)C1CCC1	.	.	i	.	.	.	.	.	.
CCOc1ccc(CCNC(=O)CSc2nnnn2C)cc1OCC	-8	i	i	0.36	i	-13*	i	i	i
Cc1cccc(-c2nc(CSCC(=O)NCc3cccs3)c(C)o2)c1	-15	i	i	-0.69	i	i	i	i	i
Cc1ccccc1NC(=O)COc1ccccc1C	1	i	i	-0.26	i	i	.	.	.
COc1ccc(N2CCN(C(=O)CC34CC5CC(CC(C5)C3)C4)CC2)c([N+](=O)[O-])c1	-4	i	i	-0.06	i	-12*	66%*	i	i
Fc1ccccc1N1CCN(Cc2nc(-c3ccccc3)no2)CC1	-13	i	i	1.7	i	i	i	i	i
CCOc1ccccc1NC(=O)N1CCC(C(=O)c2ccc(F)cc2)CC1	-20	i	i	-0.62	i	-10*	42%*	i	36%*
C(=N\N1CCN(Cc2cccc3ccccc23)CC1)/c1ccco1	-12	i	i	1.5	i	i	i	i	i
COc1cc(CN2CCCC(C(=O)c3ccccc3SC)C2)cc(OC)c1 (configuration not stated)	-12	i	i	-2.1	i	i	i	i	i
CCOC(=O)COc1ccccc1C1Nc2ccccc2C(=O)N1c1cccc(Cl)c1 (configuration not stated)	-1	i	-11*	2	i	-14*	62%*	i	34%*
